Activity calls are given as the source filed them.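 Rule for the calls, unless noted: active = visually confirmed hit in the image check and inhibition above 20%; inconclusive = visually confirmed hit but inhibition not above 20%; inactive = no visual hit in the image check.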
Experiments:
[1] = inhibitors of TNFa-induced NFkB p65 translocation, primary screen, imaging, HUVEC, MLSMR starter and 10KST1 sets (AID 438;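 active = inhibition above 20% together with a positive visual image hit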;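 note: compound added about 3h40 before a 20 min TNFalpha stimulation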;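 for inhibition: signal is the nuclear over cytoplasmic p65 intensity ratio per well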); conditions: HUVEC TNFa-induced p65 nuclear translocation; cell count: measured here: nuclei count (cytotoxicity indicator), at 2.08 µM; inhibition: at 2 µM, stronger effect = higher value, 0% TNFa-plus-vehicle, 100% no-TNFa wells
[2] = endothelial E-selectin expression blockers – imaging, HUVEC, immunofluorescence, MLSMR starter and 10KST1 sets, primary screen (AID 487); conditions: HUVEC TNFalpha-induced E-selectin immunofluorescence imaging, at 2 µM; inhibition: stronger effect = higher value; nuclei count: measured here: cell number, toxicity;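 for inhibition: signal is fraction of cell area covered by stained E-selectin grains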;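 for nuclei count: 100% = median nuclei count of all wells on the same plate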
[3] = Primary imaging screen for DUSP6 inhibitors that restore phospho-Erk in transfected HeLa cells, chemical complementation (AID 609;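 active = compounds giving at least 50% inhibition in the cell-based MKP-3 phosphatase rescue imaging test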;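 for inhibition: phospho-Erk level distribution per well compared with pooled transfected vehicle control wells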); conditions: HeLa MKP-3 transfected, phospho-Erk imaging KS statistic, at 10 µM, cells stimulated with TPA for 15 min
[4] = target: Dual specificity protein phosphatase 6 (Homo sapiens) (UniProt Q16828); test: as above; conditions: HeLa MKP-3 transfected, phospho-Erk imaging KS statistic; at 10 µM; stronger effect = higher value; cells stimulated with TPA for 15 min
Sequence of Dual specificity protein phosphatase 6 (Homo sapiens) (Q16828 whole entry, looked up): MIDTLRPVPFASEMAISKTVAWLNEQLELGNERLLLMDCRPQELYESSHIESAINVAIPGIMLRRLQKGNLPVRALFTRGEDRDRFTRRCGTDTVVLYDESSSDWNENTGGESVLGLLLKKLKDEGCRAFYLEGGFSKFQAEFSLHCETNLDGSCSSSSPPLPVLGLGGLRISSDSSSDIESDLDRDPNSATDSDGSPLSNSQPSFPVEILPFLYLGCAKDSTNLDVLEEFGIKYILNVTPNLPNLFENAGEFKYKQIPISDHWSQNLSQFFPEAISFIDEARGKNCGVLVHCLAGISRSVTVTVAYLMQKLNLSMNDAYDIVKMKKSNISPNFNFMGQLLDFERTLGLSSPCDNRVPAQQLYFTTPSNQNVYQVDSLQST

[5] = target: Voltage-gated potassium channel subunit beta-2 (Rattus norvegicus) (UniProt P62483); test: inhibitors of rat Kvbeta2 reductase activity – biochemical, NADPH fluorescence, primary screen (AID 622;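 active = fluorescence slope higher than the sample average by over 3 SD, cut at about -0.22 in these data, passing the limit was not always enough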;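 note: slope of raw intensity against log time taken from 70 to 1610 s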); conditions: recombinant KvBeta, 4-cyanobenzaldehyde reduction, at 10 µM, stronger effect = higher value
Sequence of Voltage-gated potassium channel subunit beta-2 (Rattus norvegicus) (P62483 whole entry, looked up): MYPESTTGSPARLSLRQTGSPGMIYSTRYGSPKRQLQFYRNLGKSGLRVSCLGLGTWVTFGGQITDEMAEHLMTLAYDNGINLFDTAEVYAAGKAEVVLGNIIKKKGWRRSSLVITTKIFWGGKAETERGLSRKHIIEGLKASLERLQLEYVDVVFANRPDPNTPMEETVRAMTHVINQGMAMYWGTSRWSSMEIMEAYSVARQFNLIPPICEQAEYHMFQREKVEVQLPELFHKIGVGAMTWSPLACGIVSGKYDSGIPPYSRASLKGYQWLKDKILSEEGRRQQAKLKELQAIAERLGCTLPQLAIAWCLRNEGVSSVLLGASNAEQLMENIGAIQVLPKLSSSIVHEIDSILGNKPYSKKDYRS

[6] = target: Voltage-gated potassium channel subunit beta-2 (Rattus norvegicus) (UniProt P62483); test: enhancers of rat Kvbeta2 NADPH turnover – biochemical, NADPH fluorescence, primary screen (AID 623;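 active = NADPH fluorescence slope more negative than the mean of all samples by about 3 SD, 99.7% confidence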;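 note: fluorescence intensity change per second fitted from 20 to 320 s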); conditions: Recombinant KvBeta, NADPH fluorescence decrease slope, 10 min; at 10 µM; stronger effect = lower value
[7] = target: Muscarinic acetylcholine receptor M4 (Homo sapiens) (UniProt P08173); test: M4-linked GIRK flux change, two-sided – cell-based, HEK293 M4/GIRK, thallium flux, BTC-AM, M4 allosteric agonist project, primary screen (AID 625;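 active = fluorescence slope after compound addition differing from the mean of all tested samples at 99.7% confidence, mostly higher but some lower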;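 note: thallium influx through GIRK channels coupled to M4 in HEK293 cells with BTC-AM dye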); conditions: at 10 µM, actives lie on both sides
Sequence of Muscarinic acetylcholine receptor M4 (Homo sapiens) (P08173 whole entry, looked up): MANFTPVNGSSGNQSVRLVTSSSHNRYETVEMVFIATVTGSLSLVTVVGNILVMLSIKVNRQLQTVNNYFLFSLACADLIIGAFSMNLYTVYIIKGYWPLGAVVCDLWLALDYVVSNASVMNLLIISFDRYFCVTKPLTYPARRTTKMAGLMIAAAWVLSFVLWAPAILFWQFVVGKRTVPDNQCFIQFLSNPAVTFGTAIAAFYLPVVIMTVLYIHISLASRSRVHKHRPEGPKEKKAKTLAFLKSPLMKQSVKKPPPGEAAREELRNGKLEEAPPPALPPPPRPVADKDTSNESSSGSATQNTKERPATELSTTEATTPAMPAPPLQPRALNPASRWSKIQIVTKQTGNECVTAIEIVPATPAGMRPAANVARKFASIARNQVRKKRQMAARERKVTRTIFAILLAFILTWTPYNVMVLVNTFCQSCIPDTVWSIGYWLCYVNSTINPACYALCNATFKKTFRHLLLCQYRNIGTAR
Outline: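 Assay system: HEK293 cells with M4 receptor and GIRK channels / Controls: carbachol and DMSO controls / Schedule: 1 h dye loading, 2 min kinetic read / Technique: kinetic fluorescence with BTC-AM dye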

[8] = inhibitors of larval lipid processing in zebrafish, primary screen, whole organism, PED6 fluorescence, gall bladder and intestine (AID 686;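 active = a full or partial loss of lipid-probe fluorescence in the fish gall bladder, intestine or both, judged by eye; inactive = no fluorescence loss, or compound toxic to the fish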;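 note: larvae 5 to 7 days old with five fish per well; signal comes from phospholipase A2 cleavage of quenched PED6 carried via bile; overnight exposure to compound and PED6 before scoring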); conditions: Zebrafish larvae PED6 lipid processing, fluorescence scoring; screened at 20 µM (by protocol)
Outline: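 Doses: 20 µM single dose. Test system: live zebrafish larvae aged 5-7 days, whole organism. Quantity: five larvae per well. Measured by: By-eye fluorescence microscopy. Reagent: ingested quenched lipid PED6 at 100 nM. Read-out: visual per-well fluorescence inhibition score. Times: overnight exposure of larvae to compound plus PED6.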

[9] = loss of swimming-algae plug formation – whole organism, Chlamydomonas reinhardtii, WT vs cilia-less mutant, absorbance, 96-well, primary screen (AID 463189;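 active = inhibition at or above 50% relative to wild type and mutant plate controls; inactive = inhibition below 50%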;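 note: 0% = wild type cc124 cells in DMSO and 100% = ciliumless bld1 mutant cells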); conditions: Chlamydomonas reinhardtii gravitaxis, OD600 absorbance, 2 days; at 10 µM; stronger effect = higher value
[10] = measured here: cell density z-score
[11] = measured here: nuclear c-Myc green intensity z-score
[12] = measured here: nuclear pErk red intensity z-score, stronger effect = higher value

Compound | cell count [1] | inhibition [1] | inhibition [2] | nuclei count [2] | z-score [3, 10] | z-score [3, 11] | z-score [3, 12] | inhibition [4] | fluorescence slope [5] | NADPH fluorescence slope [6] | fluorescence slope [7] | outcome [8] | inhibition [9]
FC(F)(F)c1cccc(-n2cccc2/C=N/n2cnnc2)c1 | 415 | -3.1% (inactive) | 39.9% (inactive) | 140% | -1.39 | 0.953 | 1.88 | -0.608% (inactive) | -0.438 (inactive) | -0.00012 (inactive) | 0.00494 (inactive) | inactive | 13.6% (inactive)
COc1ccc(/C(O)=C2/C(=O)C(=O)N(CCCN(C)C)C2c2ccc(C)o2)cc1Cl (stereo unspecified) | 709 | -8.3% (inactive) | -108% (inactive) | 146% | -0.0808 | -0.238 | -0.0387 | -6.48% (inactive) | -0.48 (inactive) | -4.6e-05 (inactive) | 0.0051 (inactive) | inactive | 18.3% (inactive)
COC(=O)c1[nH]c2ccc(Cl)cc2c1NC(=O)C1CC1 | 489 | -0.3% (inactive) | -43.6% (inactive) | 120% | -0.422 | -0.0225 | -0.572 | -4.59% (inactive) | -0.451 (inactive) | -5.4e-05 (inactive) | 0.00568 (inactive) | inactive | -10.7% (inactive)
C(=N\n1cnnc1)/c1cccc(Oc2ccccc2)c1 | 569 | -5.8% (inactive) | -140% (inactive) | 111% | -0.768 | 1.37 | 1.58 | -6.06% (inactive) | -0.515 (inactive) | -5.4e-05 (inactive) | 0.00705 (inactive) | inactive | 78.1% (active)
CC1(C)Cc2nc(NCCN3CCOCC3)c(C#N)cc2CO1 | 586 | -8.3% (inactive) | -133% (inactive) | 149% | 0.143 | 0.853 | 0.307 | -0.233% (inactive) | -0.486 (inactive) | -8.5e-05 (inactive) | 0.00414 (inactive) | inactive | -7.98% (inactive)
COC(=O)/C(C#N)=C1/SC=C(C)N1c1ccccc1 | 611 | 4.9% (inactive) | -42.5% (inactive) | 115% | -0.0327 | -1.23 | -0.208 | -13.3% (inactive) | -0.46 (inactive) | -5.6e-05 (inactive) | 0.00543 (inactive) | inactive | -8.28% (inactive)
CCc1ccc(NC(=O)CSC2=C(C#N)C(c3ccc4c(c3)OCO4)CC(=O)N2)cc1 (stereo unspecified) | 599 | -14% (inactive) | 41.8% (inactive) | 91.1% | 1.39 | -1.52 | -0.214 | 22.7% (inactive) | -0.491 (inactive) | -4.6e-05 (inactive) | 0.00667 (inactive) | inactive | -5% (inactive)
CC(C)CCNc1nc2c(cc1C#N)COC(C)(C)C2 | 536 | -6.5% (inactive) | -22.1% (inactive) | 143% | 1.89 | -0.595 | -1.16 | 22.1% (inactive) | -0.426 (inactive) | -5.9e-05 (inactive) | 0.00455 (inactive) | inactive | -19.8% (inactive)
CCOC(=O)C1=C(C)N=C2SC(C)C(=O)N2C1c1ccc(C(=O)OC)cc1 (stereo unspecified) | 701 | 2.4% (inactive) | -69.3% (inactive) | 146% | -0.735 | 0.0686 | 1.13 | 15% (inactive) | -0.428 (inactive) | -2.7e-05 (inactive) | 0.00536 (inactive) | inactive | -2.25% (inactive)
Cc1cc(C)n(C2CCCCC2OC(=O)c2ccccc2)n1 (stereo unspecified) | 526 | -10% (inactive) | -95% (inactive) | 129% | -0.506 | 0.334 | -1.55 | 9.91% (inactive) | -0.381 (inactive) | 2e-06 (inactive) | 0.00464 (inactive) | inactive | -9.73% (inactive)
CSc1nc(C)c2c(c1C#N)CCCC2 | 507 | -9.7% (inactive) | -266% (inactive) | 148% | -0.174 | -0.19 | -1.41 | 1.04% (inactive) | -0.455 (inactive) | -3.8e-05 (inactive) | 0.00451 (inactive) | inactive | 10.6% (inactive)
CN(C)CCNC(=O)C12CC3(C)CC(C)(CC(C)(C3)C1)C2 | 524 | -4.4% (inactive) | -34.6% (inactive) | 118% | -1.47 | 1.88 | -1.54 | -6.59% (inactive) | -0.465 (inactive) | -0.000122 (inactive) | 0.00507 (inactive) | inactive | -10.5% (inactive)
CC(C)CSc1nc(N2CCOCC2)c2c(c1C#N)CC(C)(C)SC2 | 574 | -6% (inactive) | -69.8% (inactive) | 145% | -0.439 | -0.915 | -0.541 | -5.81% (inactive) | -0.424 (inactive) | -8.1e-05 (inactive) | 0.00667 (inactive) | inactive | 25.7% (inactive)
C/C(=N/n1cnnc1)c1cccnc1 | 541 | 1.3% (inactive) | -130% (inactive) | 140% | 0.514 | -0.833 | -1.29 | 3.42% (inactive) | -0.448 (inactive) | -0.000104 (inactive) | 0.00412 (inactive) | inactive | -7.67% (inactive)
COc1ccccc1-c1nnc2n1N=C(c1ccc(O)c(O)c1)CS2 | 485 | 50.9% (active) | -490% (inactive) | 70.4% | 1.36 | -1.29 | -0.603 | -6.48% (inactive) | -0.429 (inactive) | -1.7e-05 (inactive) | 0.00474 (inactive) | inactive | -2.32% (inactive)
CCCCc1nc(N2CCOCC2)c(C#N)c2c1CCCC2 | 559 | -11.7% (inactive) | -89.9% (inactive) | 141% | 0.356 | 0.825 | 0.364 | -15.1% (inactive) | -0.449 (inactive) | -0.000117 (inactive) | 0.00395 (inactive) | inactive | 11.9% (inactive)
CCCc1nc(N2CCCC2)c(C#N)c2c1CCCC2 | 605 | -1.2% (inactive) | -118% (inactive) | 141% | -1.08 | 0.0644 | -0.444 | -5.81% (inactive) | -0.448 (inactive) | -9.6e-05 (inactive) | 0.00554 (inactive) | inactive | 4.3% (inactive)
COc1nnnc2c1sc1nc(N3CCOCC3)c3c(c12)CC(C)(C)OC3 | 590 | -3.9% (inactive) | -92.2% (inactive) | 154% | 0.493 | 0.116 | -0.785 | -13.3% (inactive) | -0.482 (inactive) | -0.000107 (inactive) | 0.00514 (inactive) | inactive | -3.82% (inactive)
C=CCc1cccc(/C=N/n2cnnc2)c1O | 534 | -6.9% (inactive) | -121% (inactive) | 136% | -0.238 | 0.5 | -0.321 | 13.4% (inactive) | -0.446 (inactive) | -0.00012 (inactive) | 0.00478 (inactive) | inactive | -8.96% (inactive)
COC(=O)C(C)Sc1nc2c(c(=O)n(C)c(=O)n2C)n1CCC(C)C (stereo unspecified) | 630 | 0.3% (inactive) | -5.5% (inactive) | 179% | 0.304 | -0.191 | -1.37 | 3.42% (inactive) | -0.42 (inactive) | -1.8e-05 (inactive) | 0.00499 (inactive) | inactive | 4.36% (inactive)
CCCC(CCC(=O)Nc1ccc(C(=O)OC)cc1)C(=O)O (stereo unspecified) | 402 | -5.3% (inactive) | -85.5% (inactive) | 145% | 0.89 | -1.82 | 0.0137 | 26.5% (inactive) | -0.445 (inactive) | -8.7e-05 (inactive) | 0.00528 (inactive) | inactive | -1.65% (inactive)
O=C(Oc1cccnc1)c1ccco1 | 545 | -0.5% (inactive) | 2.1% (inactive) | 99% | -1.51 | 1.45 | 1.18 | -3.95% (inactive) | -0.449 (inactive) | -4.3e-05 (inactive) | 0.00414 (inactive) | inactive | -17% (inactive)
Cn1c(N2CCN(c3ccccn3)CC2)nc2c1c(=O)n(Cc1ccc(Cl)cc1)c(=O)n2C | 678 | 5.8% (inactive) | -153% (inactive) | 180% | -0.409 | -1.46 | -0.591 | 27.8% (inactive) | -0.498 (inactive) | -2.6e-05 (inactive) | 0.00592 (inactive) | inactive | 24.6% (inactive)
COc1ccc(C(=O)CCN2CCCCCC2)cc1 | 387 | -7.4% (inactive) | -32.1% (inactive) | 148% | -0.26 | -0.113 | -0.00775 | 5.42% (inactive) | -0.438 (inactive) | -0.000102 (inactive) | 0.00485 (inactive) | inactive; toxic | -0.057% (inactive)
O=C(NCc1ccccn1)c1coc(=O)c(Br)c1 | 542 | -1% (inactive) | 22.6% (inactive) | 119% | -0.164 | 0.668 | -0.53 | 9.61% (inactive) | -0.481 (inactive) | -4e-05 (inactive) | 0.00581 (inactive) | inactive | 10.6% (inactive)
Cn1c(=O)c2c(nc(N3CCC(C(N)=O)CC3)n2CCSc2nc3ccccc3s2)n(C)c1=O | 657 | -10.1% (inactive) | -52% (inactive) | 183% | 0.335 | 0.459 | -0.422 | 7.42% (inactive) | -0.431 (inactive) | -6.4e-05 (inactive) | 0.00515 (inactive) | inactive | 21.2% (inactive)
N#Cc1c(N)nc(SCC(=O)NCc2ccc3c(c2)OCO3)c(C#N)c1-c1cccs1 | 577 | -0.3% (inactive) | 53.2% (inactive) | 115% | 0.98 | 1.31 | -0.212 | 6.04% (inactive) | -0.493 (inactive) | -6.7e-05 (inactive) | 0.00636 (inactive) | inactive | -14% (inactive)
